# Measured values from PubChem BioAssay.
# The source made the active and inactive calls.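 Rule for the calls, unless noted: active = viability loss from added drug above about 55%, and viability with drug at most 40%, in both replicates (limit read from the data, passing the limit was not always enough); inconclusive = both conditions met in only one replicate; inactive = neither replicate meets both conditions.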
# Key:
# [1] = reduced viability of SK-BR-3 breast cancer cells – cell-based, 24 h, human, pilot screen (AID 572;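 active = viability at or below 10% of carrier control in both of two separate runs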;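 note: compound exposure lasted between 18 and 24 h rather than exactly 24 h; 100% = carrier-treated control wells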); conditions: SK-BR-3 viability, CellTiter-Glo luminescence, at 10 µM, stronger effect = lower value
# [2] = HUVEC growth inhibition – cell-based, human, primary screen (AID 575;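 active = viability at or below 30% in both replicate assays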;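 note: 100% = median of untreated cell wells with 0.1% DMSO on each plate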); conditions: HUVEC proliferation, CellTiter-Glo luminescence, 72 h; at 10 µM; stronger effect = lower value
# Method in brief: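 material = primary HUVEC, no more than 12 passages | input = 1250 cells per well | controls = vehicle and MePR control wells | measured by = CTG luminescence | times = 72 h compound incubation | format = collagen-coated 384-well format | read-out = % viability vs DMSO wells | doses = single 10 µM dose, 0.1% DMSO, from 5x medium stock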
# [3] = H69AR cell proliferation blockers – human, duplicate replicates, primary screen (AID 580;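 active = viability at or under a set limit in both replicates, limit being median viability minus 3 SD, cut at about 48% in these data, passing the limit was not always enough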;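 note: 100% = mean luminescence of untreated wells and 0% = no signal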); conditions: H69AR lung tumor cells viability, ATP luminescence, 72 h; at 10 µM; stronger effect = lower value
# [4] = MRP1 drug-resistance reversers in H69AR cells – cell-based, doxorubicin co-treatment, pilot screen (AID 601); conditions: CellTiter-Glo, 72 h, at 10 µM; for differential viability (reversal): stronger effect = higher value
# [5] = yeast transport mutant growth inhibition pilot in 384-well plates, post-Golgi transport modulator project (AID 636; in the data active = inhibition above about 31%); conditions: absorbance 615 nm, about 18 h, stronger effect = higher value
# [6] = growth suppression of yeast trafficking mutant, preliminary HTS, modulators of trafficking downstream of Golgi apparatus project, 1536-format plate, OD 615 nm (AID 637; in the data active = inhibition above about 30%); conditions: yeast transport mutant growth, absorbance 615 nm, 18 h; stronger effect = higher value
# [7] = H69AR cells + 2 uM doxorubicin, measured here: viability with 2 uM doxorubicin, stronger effect = lower value
# [8] = H69AR cells, compound alone cytotoxicity
Structure (SMILES),viability [1],viability [2],viability [3],differential viability (reversal) ([4]; H69AR cells + 2 uM doxorubicin),"viability [4, 7]","viability [4, 8]",inhibition [5],inhibition [6]
CCc1nc(SCc2cc(Cl)ccc2OC)n[nH]1,99% (inactive),94.2% (inactive),94.7% (inactive),-11.5% (inactive),106%,94.7%,-0.68% (inactive),-6.55% (inactive)
CC(=O)C1=C(O)C(=O)N(C2CCCCC2)C1c1ccccc1 (stereo unspecified),107% (inactive),98.6% (inactive),97.3% (inactive),10.9% (inactive),86.4%,97.3%,-8.08% (inactive),5.32% (inactive)
O=C(CN1C(=O)c2ccccc2S1(=O)=O)Nc1ccc(S(=O)(=O)N2CCCCCC2)cc1,110% (inactive),81.4% (inactive),103% (inactive),14.2% (inactive),89.3%,103%,5.48% (inactive),-1.45% (inactive)
Cc1ccc(Cn2nnnc2CN2CCC(O)(c3ccccc3F)CC2)cc1,62% (inactive),92.6% (inactive),83.1% (inactive),-2.32% (inactive),85.4%,83.1%,-8.36% (inactive),-0.65% (inactive)
CCN(CC)CCNC(=O)c1ccc(NC(C)=O)cc1,136% (inactive),96.6% (inactive),94.8% (inactive),-6.82% (inactive),102%,94.8%,-1.69% (inactive),3.5% (inactive)
N#Cc1c(N2CCOCC2)nc(N2CCCCC2)c2c1CCN(C1CCCCC1)C2,92% (inactive),101% (inactive),89.2% (inactive),17.5% (inactive),71.6%,89.2%,-1.22% (inactive),-1.82% (inactive)
c1ccc(-c2ccc(-c3ccccn3)nn2)nc1,112% (inactive),55.3% (inactive),59.4% (inactive),-10.1% (inactive),69.5%,59.4%,-6.27% (inactive),-0.63% (inactive)
COc1cccc(NC(=O)C2C3C=CC4(O3)C2C(=O)N(C(C)C)C4C(=O)NC2CCCCC2C)c1 (stereo unspecified),111% (inactive),105% (inactive),96.9% (inactive),8.79% (inactive),88.1%,96.9%,0.26% (inactive),-4.92% (inactive)
COc1ccc(COC(=O)c2n[nH]c3ccccc23)cc1F,89% (inactive),85.2% (inactive),100% (inactive),8.74% (inactive),91.3%,100%,-9.45% (inactive),3.82% (inactive)
Cc1ccc(F)cc1NC(=O)c1cccc2nccnc12,91.5% (inactive),76.5% (inactive),91.1% (inactive),6.75% (inactive),84.3%,91.1%,-1.2% (inactive),0.48% (inactive)
CCCc1nc(NCc2ccncc2)c2nnn(Cc3ccccc3F)c2n1,99% (inactive),107% (inactive),54.5% (inactive),8.61% (inactive),45.9%,54.5%,-1.37% (inactive),-3.39% (inactive)
CC1(C)CC(=O)C2=C(C1)N(CC1CCCO1)C(=O)C2(O)C(F)(F)F (stereo unspecified),98% (inactive),97.5% (inactive),101% (inactive),3.08% (inactive),97.7%,101%,-5.95% (inactive),-6.36% (inactive)
